Test system: L1210
Experiment: Cytotoxic concentration required to reduce rate of L1210 cell proliferation after 48 hr
Format: functional, cell-based
Details: Mus musculus, L1210, 48 h
In short: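 L1210 cells grown rapidly in suspension culture were exposed to a range of inhibitor concentrations, some tests with the adenosine deaminase inhibitor pentostatin added. The drop in proliferation rate versus untreated controls was found by cell counts at 24 and 48 h after addition, and IC50 was taken from this.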

Row | SMILES | IC50 [µM]
1 | Nc1nc(N)c2[nH]nc([C@@H]3O[C@H](CO)[C@@H](O)[C@H]3O)c2n1 | 31
2 | Nc1nc(F)nc2c([C@@H]3O[C@H](CO)[C@@H](O)[C@H]3O)n[nH]c12.OC[C@H]1O[C@@H](n2cnc3c2NC=NC[C@H]3O)C[C@@H]1O | 22
3 | Nc1nc(N)c2[nH]nc([C@@H]3O[C@H](CO)[C@@H](O)[C@H]3O)c2n1.OC[C@H]1O[C@@H](n2cnc3c2NC=NC[C@H]3O)C[C@@H]1O | 5
4 | Nc1nc(F)nc2c([C@@H]3O[C@H](CO)[C@@H](O)[C@H]3O)n[nH]c12 | 12
5 | Nc1ncnc2c([C@@H]3O[C@H](CO)[C@@H](O)[C@H]3O)n[nH]c12.OC[C@H]1O[C@@H](n2cnc3c2NC=NC[C@H]3O)C[C@@H]1O | 0.2
6 | Nc1ncnc2c([C@@H]3O[C@H](CO)[C@@H](O)[C@H]3O)[nH]nc12 [FORMYCIN] | 1

— ChEMBL document CHEMBL1123068, “2-Fluoroformycin and 2-aminoformycin. Synthesis and biological activity” (J Med Chem, 1985)
